Results reported in ChEMBL document CHEMBL4422632, “Design of Novel Inhibitors of Human Thymidine Phosphorylase: Synthesis, Enzyme Inhibition, in Vitro Toxicity, and Impact on Human Glioblastoma Cancer” (J Med Chem, 2019).
Calls of active or inactive are those of the source. The rule behind the calls is not given here.

How the values were obtained:
HepG2 = experiment: Genotoxicity in human HepG2 cells assessed as induction of DNA-strand breaks at 1000 uM after 24 hrs by alkaline comet assay; assay type: toxicity, cell-based; conditions: hepg2, 24 h
Summary of the method: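 HepG2 seeded at 5 x 10^4 cells/well for 24 h, then exposed 24 h at 250, 500 and 1,000 μM. Alkaline comet assay: lysis 24 h, unwinding in 300 mM NaOH/1 mM EDTA (pH > 13) at 4 °C for 20 min, electrophoresis 20 min at 25 V, silver staining. MMS 100 µM as positive control. 100 cells scored 0–4 for a damage index of 0–400. Mean ± SEM of three experiments.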

U-87 MG [1] = experiment: Anti-angiogenic activity in tumor of human U87MG cells xenografted in nude BALB/c mouse assessed as reduction in number of blood vessels at 50 mg/kg, ip administered for 14 days by hematoxylin and eosin-staining based light microscopy co-treated with temozolamide; assay type: functional, organism-based; conditions: U-87MG ATCC
Summary of the method: (§1)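 U-87 MG flank xenografts (5 x 10⁵ cells) in male nude mice; ip treatment daily from about 50 mm³ for 14 days, with temozolomide at 50 mg/kg/day in the co-treatment arm. Vessel density counted on HE-stained 3 µm sections by hot-spot method, mean of four fields per tumor at x200, avoiding gross haemorrhage. One-way ANOVA/Dunnett.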

[2] = Cytotoxicity against mouse RAW264.7 cells assessed as cell viability at 250 uM after 72 hrs by neutral red uptake-based assay relative to control; conditions: read-out: Activity
Summary of the method: (§2)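 Cells kept in DMEM with 10% heat-inactivated FBS, 1% penicillin-streptomycin and 0.1% fungizone at 37 °C, 5% CO₂. U-87 MG seeded at 2 x 10^3 cells/well, RAW 264.7 at 5 x 10^2, adhered 24 h, then exposed 72 h. MTT: 1 mg/mL for 3 h, formazan in DMSO, A595. NRU: 25 μg/mL dye, 3 h, ethanol:acetic acid:water desorb. Untreated wells = 100%; three to five independent experiments in triplicate.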

[3] = Cytotoxicity against human U87MG cells assessed as cell viability at 25 uM after 72 hrs by neutral red uptake-based assay relative to control; parameters: species or system U-87MG ATCC; conditions: read-out: Activity; summary of the method: as §2
U-87 MG [4] = experiment: Anti-angiogenic activity in tumor of human U87MG cells xenografted in nude BALB/c mouse assessed as reduction in VEGF staining at 50 mg/kg, ip administered for 14 days by immunohistochemistry; assay type: functional, organism-based; conditions: U-87MG ATCC
Summary of the method: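 Male nude mice bearing subcutaneous right-flank xenografts of 5 x 10⁵ U-87 MG cells; dosing began at about 50 mm³ tumors, ip daily for 14 days. Tumors formalin-fixed, paraffin sections 3 µm; citrate pH 6 antigen retrieval at 95-98 °C; primary antibody overnight at 4 °C, HRP secondary, DAB. Positive area quantified by optical density at x200, 4 images per tumor; mean ± SEM, one-way ANOVA with Dunnett.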

[5] = Cytotoxicity against African green monkey Vero cells assessed as cell viability at 1000 uM after 72 hrs by neutral red uptake-based assay relative to control; conditions: chlorocebus sabaeus, read-out: Activity
Summary of the method: (§3)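 Cells grown in DMEM with 10% FBS at 37 °C, 5% CO₂; seeded 2 x 10³ cells/well, adhered 24 h, then exposed 72 h. MTT: 1 mg/mL for 3 h, formazan in DMSO, absorbance 595 nm. NRU: neutral red 25 µg/mL in serum-free medium for 3 h, desorbed in ethanol:acetic acid:water. Viability as % of untreated control; mean ± SEM of three to five independent experiments in triplicate.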

[6] = Cytotoxicity against human HaCaT cells assessed as cell viability at 100 uM after 72 hrs by MTT assay relative to control; assay type: cell-based; conditions: read-out: Activity; summary of the method: as §3
[7] = Cytotoxicity against mouse RAW264.7 cells assessed as cell viability at 500 uM after 72 hrs by MTT assay relative to control; assay type: cell-based; conditions: read-out: Activity; summary of the method: as §2
[8] = Cytotoxicity against human U87MG cells assessed as cell viability at 100 uM after 72 hrs by neutral red uptake-based assay relative to control; parameters: species or system U-87MG ATCC; conditions: read-out: Activity; summary of the method: as §3
[9] = Cytotoxicity against human U87MG cells assessed as cell viability at 50 uM after 72 hrs by MTT assay relative to control; assay type: cell-based, U-87MG ATCC; conditions: read-out: Activity; summary of the method: as §2
[10] = Cytotoxicity against African green monkey Vero cells assessed as cell viability at 500 uM after 72 hrs by neutral red uptake-based assay relative to control; conditions: chlorocebus sabaeus, read-out: Activity; summary of the method: as §3
Cytochrome P450 3A4 = Cytochrome P450 3A4 (Homo sapiens, UniProt P08684); experiment: Inhibition of CYP3A4 in human liver microsomes by HPLC-MS/MS analysis; assay type: ADME
[11] = Cmax in CF1 mouse at 50 mg/kg, ip by non-compartmental analysis; assay type: ADME, organism-based; parameters: dose 50 mg/kg, route intraperitoneal; conditions: in vivo
Summary of the method: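 Male CF1 mice received a single ip injection of 50 mg/kg in 0.9% saline; 3 animals per time point, killed 0.03, 0.08, 0.25, 0.5, 1 and 2 h after dosing; blood collected in heparin tubes.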

[12] = Toxicity in nude BALB/c mouse xenografted with human U87MG cells assessed as reduction in body weight at 50 mg/kg, […]; assay type: organism-based; conditions: in vivo, ip, 120 h
[13] = Cytotoxicity against mouse RAW264.7 cells assessed as cell viability at 1000 uM after 72 hrs by neutral red uptake-based assay relative to control; conditions: read-out: Activity; summary of the method: as §2
U-87 MG [14] = experiment: Induction of apoptosis in human U87MG cells xenografted in BALB/c nude mouse assessed as caspase-3 levels at 50 mg/kg, ip after 14 days by immunohistochemistry; assay type: functional, organism-based; conditions: U-87MG ATCC
Summary of the method: (§4)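 Male BALB/c nude mice implanted subcutaneously with 5 x 10⁵ U-87 MG cells in the right flank. Treated IP at 50 mg/kg/day for 14 days, with saline controls, starting once tumors reached about 50 mm³. Tumors fixed in formaldehyde and cut at 3 µm. Citrate pH 6 antigen retrieval.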

[15] = Cytotoxicity against human U87MG cells assessed as cell viability at 1000 uM after 72 hrs by neutral red uptake-based assay relative to control; parameters: species or system U-87MG ATCC; conditions: read-out: Activity; summary of the method: as §2
[16] = Cytotoxicity against human HepG2 cells assessed as cell viability at 1000 uM after 72 hrs by neutral red uptake-based assay relative to control; conditions: read-out: Activity; summary of the method: as §3
[17] = Intrinsic clearance in human liver S9 fraction at 2 uM up to 30 mins in presence of NADPH by HPLC-MS/MS analysis; assay type: ADME, subcellular; conditions: read-out: CLH
U-87 MG [18] = experiment: Anti-angiogenic activity in tumor of human U87MG cells xenografted in nude BALB/c mouse assessed as reduction in number of blood vessels at 50 mg/kg, ip administered for 14 days by hematoxylin and eosin-staining based light microscopy; assay type: functional, organism-based; conditions: U-87MG ATCC; summary of the method: as §1
Cytochrome P450 2D6 = Cytochrome P450 2D6 (Homo sapiens, UniProt P10635); experiment: Inhibition of CYP2D6 in human liver microsomes by HPLC-MS/MS analysis; assay type: ADME
[19] = Cytotoxicity against human HepG2 cells assessed as cell viability at 100 uM after 72 hrs by MTT assay relative to control; assay type: cell-based; conditions: read-out: Activity; summary of the method: as §3
[20] = MRT in CF1 mouse at 50 mg/kg, ip by non-compartmental analysis; assay type: ADME, organism-based; conditions: in vivo
U-87 MG [21] = experiment: In-vivo inhibition of cell proliferation in human U87MG cells xenografted in BALB/c nude mouse at 50 mg/kg, ip after 14 days by Ki-67b-staining based assay; assay type: functional, organism-based; conditions: U-87MG ATCC; summary of the method: as §4
[22] = Cytotoxicity against human HaCaT cells assessed as cell viability at 250 uM after 72 hrs by neutral red uptake-based assay relative to control; conditions: read-out: Activity; summary of the method: as §3

Cytochrome P450 3A4, sequence (P08684 whole entry): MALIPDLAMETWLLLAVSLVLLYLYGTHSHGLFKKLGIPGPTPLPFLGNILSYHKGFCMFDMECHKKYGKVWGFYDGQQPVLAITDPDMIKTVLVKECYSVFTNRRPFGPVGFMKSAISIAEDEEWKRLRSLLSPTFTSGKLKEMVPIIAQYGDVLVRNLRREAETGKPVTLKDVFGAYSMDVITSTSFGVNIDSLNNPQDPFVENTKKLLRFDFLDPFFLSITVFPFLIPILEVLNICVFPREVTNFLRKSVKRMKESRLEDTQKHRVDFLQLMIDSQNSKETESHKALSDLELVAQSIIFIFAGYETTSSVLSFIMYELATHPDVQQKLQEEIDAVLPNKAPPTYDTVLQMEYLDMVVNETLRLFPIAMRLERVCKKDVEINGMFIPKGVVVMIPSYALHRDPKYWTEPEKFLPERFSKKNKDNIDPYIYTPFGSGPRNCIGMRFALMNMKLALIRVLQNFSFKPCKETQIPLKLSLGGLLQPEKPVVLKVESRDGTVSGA
Cytochrome P450 2D6, sequence (P10635 whole entry): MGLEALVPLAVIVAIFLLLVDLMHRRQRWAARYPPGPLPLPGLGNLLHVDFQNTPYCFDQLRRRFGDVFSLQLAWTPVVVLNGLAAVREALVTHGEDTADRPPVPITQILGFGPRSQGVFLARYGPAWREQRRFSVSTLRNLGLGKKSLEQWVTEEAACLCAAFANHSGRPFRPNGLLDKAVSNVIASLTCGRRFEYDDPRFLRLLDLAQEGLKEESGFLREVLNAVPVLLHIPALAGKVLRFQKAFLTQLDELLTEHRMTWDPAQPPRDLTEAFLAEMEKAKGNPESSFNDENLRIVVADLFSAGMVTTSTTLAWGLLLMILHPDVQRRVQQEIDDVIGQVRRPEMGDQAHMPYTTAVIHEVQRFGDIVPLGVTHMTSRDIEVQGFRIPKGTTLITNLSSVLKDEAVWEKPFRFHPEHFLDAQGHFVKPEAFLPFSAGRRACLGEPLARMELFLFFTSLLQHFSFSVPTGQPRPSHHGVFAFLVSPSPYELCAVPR

For `O=c1[nH]c(CNC(CO)CO)c(I)c(=O)[nH]1`, the Activity (HepG2) was “Non-Toxic”, the Activity (U-87 MG [1]) was “Active” and the viability at 72 h, 250 µM [2] was 85%. For the same molecule, the viability at 72 h, 25 µM [3] was 99%, the Activity (U-87 MG [4]) was “Active” and the viability at 72 h, 1000 µM [5] was 72%. It also gave a viability at 72 h, 100 µM [6] of 98%, a viability at 72 h, 500 µM [7] of 91% and a viability at 72 h, 100 µM [8] of 104%. For the same molecule, the viability at 72 h, 50 µM [9] was 97%, the viability at 72 h, 500 µM [10] was 90% and the IC50 (Cytochrome P450 3A4) was > 100 µM. The Cmax [11] was 34800 ng/mL, the Activity [12] was “Non-Toxic” and the viability at 72 h, 1000 µM [13] was 48%. The Activity (U-87 MG [14]) was “inactive”, the viability at 72 h, 1000 µM [15] was 72% and the viability at 72 h, 1000 µM [16] was 81%. For the same molecule, the CLint scaled at 2 µM [17] was 13 mL/min/kg, the Activity (U-87 MG [18]) was “Active” and the IC50 (Cytochrome P450 2D6) was > 100 µM. The viability at 72 h, 100 µM [19] was 100%, the MRT [20] was 24 min and the inhibition (U-87 MG [21]) was “inactive”. The viability at 72 h, 250 µM [22] was 100%.
